What was measured:
Mus musculus [1] = assay: Antidepressant activity against Swiss-Webster mouse assessed as reduction in duration of immobility at 10 mg/kg, ip after 1 hr by tail suspension behavioral despair test relative to control; type: functional; set-up: scale not given: the % may be the effect or the level left; conditions: route intraperitoneal
In short: (§1)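 Mice dosed ip at 10 mg/kg in 0.5% w/v CMC in water (0.5 mL per 100 g body weight); controls got CMC alone; imipramine 10 mg/kg as reference. One hour later mice were hung by the tail from a shelf edge 80 cm above the floor, taped about 1 cm from the tail tip. Immobility (passive, completely motionless hanging) timed over 6 min; mean ± S.E.M., % deviation from control.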

Mus musculus [2] = assay: Antidepressant activity against Swiss-Webster mouse at 10 mg/kg, ip after 1 hr by tail suspension behavioral despair test relative to imipramine; type: functional; conditions: route intraperitoneal; in short: as §1
[3] = Chemical stability in ferricyanide solution assessed as rate of oxidation by UV spectroscopy; type: physicochemical
[4] = Chemical stability in 30% hydrogen peroxide assessed as rate of oxidation by UV spectroscopy; type: physicochemical
[5] = Stability in mouse plasma assessed as rate of oxidation by HPLC; type: ADME, cell-free
In short: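 Heparinized mouse blood spun 4000 rpm for 20 min; plasma diluted to 80% with phosphate buffer (0.11 mol, pH 7.4) and prewarmed at 37 °C. Methanolic dihydro compound added; kept at 37 °C. Aliquots at 1, 2, 4, 8, 16, 32 and 64 min quenched in ice-cold methanol, frozen at −80 °C, centrifuged, filtered and run on HPLC. K_disapp and t1/2 from linear regression of ln peak area vs time; n = 4.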

[6] = Stability in phosphate buffer at pH 5.8 after 4 days by HPLC; type: physicochemical
In short: (§2)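 Dihydropyridine carrier at 2 × 10^-1 mmol in 0.2 M phosphate buffer (pH 7.4 or 5.8) at room temperature (32 °C), followed for 4 days by HPLC for the parent and its oxidation or degradation products. Pseudo-first-order disappearance constant from linear regression of ln peak area against time; t1/2 calculated; n = 4.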

[7] = Stability in Swiss-Webster mouse brain homogenate assessed as rate of oxidation by HPLC; type: ADME, tissue-based
In short: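 Brains from ten adult male Swiss-Webster mice were washed in ice-cold saline and homogenized in ice-cold isotonic phosphate buffer (0.2 mol, pH 7.4) to give 20% homogenate, then prewarmed 5 min at 37 °C. Methanolic dihydro compound added; held at 37 °C. Samples taken at 1–64 min into ice-cold methanol, frozen at −80 °C, then analysed by HPLC. Pseudo-first-order K and t1/2 from ln peak area vs time; n = 4.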

Brain = assay: Drug level in Sprague-Dawley rat brain at 20 mg/kg, iv; type: ADME, organism-based; set-up: dose 20 mg/kg, route intravenous; conditions: in vivo
In short: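 Male Sprague-Dawley rats received a freshly prepared DMF solution (25 mg/mL) via the external jugular vein at 20 mg/kg. Animals sacrificed at 10, 20 and 45 min. Whole brain homogenized in water plus 5% DMF in acetonitrile, then centrifuged; blood precipitated in acetonitrile. Supernatants filtered and the quaternary acid quantified by HPLC against recovery spikes of quaternary salt into blank rat brain and blood.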

[8] = Stability in phosphate buffer at pH 7.4 after 4 days by HPLC; type: physicochemical; in short: as §2

Row | SMILES | Activity (Mus musculus [1]) [%] | Activity (Mus musculus [2]) [%] | half-life [3] [min] | half-life [4] [min] | half-life [5] [min] | half-life [6] [min] | half-life [7] [min] | Drug uptake (Brain) [µg/g] | half-life [8] [min]
1 | CCOC(=O)C(C(=O)O)[n+]1ccc(C(=O)N/N=C/c2ccccc2O)cc1.[Br-] (stereo not given) | 30.34 | 78.8 | – | – | – | – | – | – | –
2 | CN1C=CC(C(=O)N/N=C/c2ccccc2Cl)C=C1 | – | – | 3.3 | 6.3 | – | – | – | – | –
3 | CCOC(=O)C(C(=O)O)N1C=CC(C(=O)N/N=C/c2ccccc2O)C=C1 (stereo not given) | 36.7 | 92.8 | 2.48 | 4.08 | – | – | – | – | –
4 | CN(C)CCCN1c2ccccc2CCc2ccccc21 [IMIPRAMINE] | 45.14 | – | – | – | – | – | – | – | –
5 | CCOC(=O)C(C(=O)O)[n+]1cccc(C(=O)N/N=C/c2ccccc2O)c1.[Br-] (stereo not given) | 39.15 | 90.2 | – | – | – | – | – | – | –
6 | CN(C)c1ccc(/C=N/NC(=O)c2cc[n+](C(C(=O)O)C(=O)O)cc2)cc1.[Br-] | 50.75 | – | – | – | – | – | – | – | –
7 | CCOC(=O)C(C(=O)O)N1C=CC(C(=O)N/N=C/c2ccccc2Cl)C=C1 (stereo not given) | 40.9 | 86.7 | 3.01 | 5.3 | 23.3 | 252 | 10.7 | 23.23 | 402
8 | CCOC(=O)C(C(=O)O)N1C=CCC(C(=O)N/N=C/c2ccc(OC)cc2)=C1 (stereo not given) | – | – | 2.1 | 3.35 | 21.8 | 196 | 10.1 | – | 260
9 | CN(C)c1ccc(/C=N/NC(=O)C2C=CN(C(C(=O)O)C(=O)O)C=C2)cc1 | 54.95 | – | 1.14 | 3.15 | 18.9 | 169 | 9.58 | 29.17 | 248
10 | CCOC(=O)C(C(=O)O)N1C=CCC(C(=O)N/N=C/c2ccccc2O)=C1 (stereo not given) | 64.55 | – | 2.17 | 3.85 | – | – | – | – | –
11 | CCOC(=O)C(C(=O)O)[n+]1ccc(C(=O)N/N=C/c2ccccc2Cl)cc1.[Br-] (stereo not given) | 31.42 | 79.6 | – | – | – | – | – | – | –

Source: ChEMBL document CHEMBL1136857, “1-Malonyl-1,4-dihydropyridine as a novel carrier for specific delivery of drugs to the brain” (Bioorg Med Chem, 2009)
